Measurements: ChEMBL document CHEMBL4425126 (J Med Chem, 2016)
Active and inactive are the calls of the source. No cut-off for these calls is given here.

Columns and labels:
SW480 (Homo sapiens) = experiment: Cytotoxicity against human SW480 cells pre-incubated with CuCl2 for 60 mins followed by compound addition for 72 hrs by MTT assay
HL-60 = experiment: Induction of intracellular ROS generation in human HL60 cells at 1 and 5 uM in presence of CuCl2 incubated for 30 mins by DCF-DA staining based fluorescence assay; format: functional, cell-based
Summary of the method: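 HL-60 cells (5 × 10^5 per sample, phenol-free Hanks balanced salt solution) were loaded with DCF-DA for 30 min. CuCl2 was added 15 min before the thiosemicarbazone, at a ligand:Cu ratio of 1:1 or 1:2. Drug exposure lasted a further 30 min, and mean fluorescence was read by flow cytometry. H2O2 (200 μM) served as control. Data are mean ± SD of three experiments.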

SW480 [1] = experiment: Induction of morphological changes in human SW480 cells assessed as induction of vacuoles at 2.5 uM incubated for 24 hrs by phase contrast microscopy; format: functional, cell-based
Summary of the method: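 SW480 cells (MEM + 10% FCS) were treated for 24 h and then photographed at 400× magnification with an sCMOS camera on a fluorescence microscope to visualise cytoplasmic vacuoles.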

SW480 [2] = experiment: Induction of morphological changes in human SW480 cells assessed as induction of vesicular blebbing in cytosol at 2.5 uM incubated for 48 hrs by phase contrast microscopy; format: functional, cell-based
SW480 [3] = experiment: Induction of morphological changes in human SW480 cells assessed as induction of massive cell flattening at 2.5 uM incubated for 48 hrs by phase contrast microscopy; format: functional, cell-based
physchem = details: n-octanol/water, pH 7.4

SMILES	Activity (SW480 (Homo sapiens))	Activity (HL-60)	Activity (SW480 [3])	further results
CN(C)c1cccnc1/C=N/NC(N)=S	Active			
CN(C)C(=S)N/N=C/c1ncccc1N(C)C		Active		Activity (SW480 [1]): Active; Activity (SW480 [2]): Active
NC(=S)N/N=C/c1ncccc1N	inactive	Active	Active	
CNC(=S)N/N=C/c1ncccc1N(C)C	Active	Active	inactive	Activity (SW480 [2]): Active
CNC(=S)N/N=C/c1ncccc1N			Active	
CNc1cccnc1/C=N/N=C(/N)S			Active	
CN(C)C(=S)N/N=C/c1ncccc1N		Active		logD (physchem): 1.3
CNc1cccnc1/C=N/NC(=S)N(C)C	Active		inactive	
CN(C)C(=S)NN=C(c1ccccn1)c1ccccn1	Active			
